A word on the EC50: it is the concentration needed to bring the measured effect to its halfway point. Broadly, the IC50 is the point on the concentration scale where inhibition reaches its midpoint. Usually solubility stands for the dissolved amount per volume that the medium holds. High values mean a readily soluble substance, low ones a poorly soluble substance. Usually pIC50 stands for the IC50 on a negative log10 scale, so that one unit is a factor of ten. For orientation: CC50 means the concentration giving 50% cytotoxicity.

Data set [1] deals with Trypanosoma brucei brucei. The data set can be described thus: Antitrypanosomal activity against suramin-sensitive Trypanosoma brucei brucei Squib427 assessed as inhibition of parasite growth. Type of data set: functional, organism-based. In a few lines:
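Bloodstream-form trypomastigotes of Squib-427 were grown at 37 °C and 5% CO₂ in Hirumi-9 medium with 10% FCS. Compounds came from 20 mM DMSO stocks, pre-diluted 2- or 4-fold serially in DMSO, then diluted in demineralized water; final DMSO was <1%. Results were reported as −logEC₅₀ with n = 2.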

The target in data set [2] is cGMP-dependent 3',5'-cyclic phosphodiesterase (Homo sapiens, UniProt O00408). The data set can be described thus: Inhibition of full length human recombinant PDE2A3 using [3H]-cAMP as substrate by scintillation proximity assay.
Sequence of cGMP-dependent 3',5'-cyclic phosphodiesterase (O00408 whole entry): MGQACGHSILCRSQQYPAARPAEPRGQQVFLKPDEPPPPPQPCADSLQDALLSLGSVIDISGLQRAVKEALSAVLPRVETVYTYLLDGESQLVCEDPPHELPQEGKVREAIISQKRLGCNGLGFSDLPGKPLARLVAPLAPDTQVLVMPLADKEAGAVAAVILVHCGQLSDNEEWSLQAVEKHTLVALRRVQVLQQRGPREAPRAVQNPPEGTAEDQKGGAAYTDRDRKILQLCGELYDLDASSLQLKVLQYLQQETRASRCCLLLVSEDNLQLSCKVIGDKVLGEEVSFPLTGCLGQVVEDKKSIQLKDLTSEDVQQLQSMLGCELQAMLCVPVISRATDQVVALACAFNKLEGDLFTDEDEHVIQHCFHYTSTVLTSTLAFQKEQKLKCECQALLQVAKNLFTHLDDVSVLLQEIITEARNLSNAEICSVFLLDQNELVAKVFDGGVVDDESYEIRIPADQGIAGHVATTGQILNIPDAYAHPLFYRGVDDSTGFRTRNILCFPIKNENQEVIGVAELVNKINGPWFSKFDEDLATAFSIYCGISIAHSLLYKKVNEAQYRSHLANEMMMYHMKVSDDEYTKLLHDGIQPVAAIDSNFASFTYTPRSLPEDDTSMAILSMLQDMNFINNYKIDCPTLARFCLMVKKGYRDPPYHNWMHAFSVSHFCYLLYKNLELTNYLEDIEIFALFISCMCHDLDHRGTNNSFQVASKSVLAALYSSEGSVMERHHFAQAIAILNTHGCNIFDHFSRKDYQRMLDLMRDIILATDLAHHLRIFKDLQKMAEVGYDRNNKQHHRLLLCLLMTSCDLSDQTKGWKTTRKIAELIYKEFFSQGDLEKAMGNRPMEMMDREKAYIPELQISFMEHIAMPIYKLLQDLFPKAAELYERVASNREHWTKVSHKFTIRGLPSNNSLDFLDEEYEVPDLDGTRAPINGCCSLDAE
The target in data set [3] is Dual 3',5'-cyclic-AMP and -GMP phosphodiesterase 11A (Homo sapiens, UniProt Q9HCR9). The data set can be described thus: Inhibition of full length human recombinant PDE11A4 using [3H]-cAMP as substrate by scintillation proximity assay. On the technique in general: In a scintillation proximity assay essentially only radioactivity close to the scintillant gives light.

Data set [4] addresses cGMP-specific 3',5'-cyclic phosphodiesterase (Homo sapiens, UniProt O76074). Briefly: Inhibition of full length human recombinant PDE5A1 using [3H]-cGMP as substrate by scintillation proximity assay. An outline of the steps: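 Radiolabelled cGMP substrate at 0.5 (final assay level). Scintillation proximity read-out of the full-length recombinant enzyme's hydrolytic activity, run in the presence of test compounds.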

The target of data set [5] is High affinity cAMP-specific and IBMX-insensitive 3',5'-cyclic phosphodiesterase 8B (Homo sapiens, UniProt O95263). The data set can be described thus: Inhibition of full length human recombinant PDE8B using [3H]-cAMP as substrate by scintillation proximity assay.
Data set [6] has as its target cAMP and cAMP-inhibited cGMP 3',5'-cyclic phosphodiesterase 10A (Homo sapiens, UniProt Q9Y233). Briefly: Inhibition of full length human recombinant PDE10A using [3H]-cAMP as substrate by scintillation proximity assay.
Data set [7] can be described thus: Solubility of compound in 0.05 M phosphate buffer at pH 7.4. Type of data set: physicochemical.
A short description of data set [8]: Inhibition of Trypanosoma brucei PDEB2 using [3H]-cAMP as substrate after 15 mins by scintillation proximity assay.
Data set [9] deals with Dual specificity calcium/calmodulin-dependent 3',5'-cyclic nucleotide phosphodiesterase 1B (Homo sapiens, UniProt Q01064). Briefly: Inhibition of full length human recombinant PDE1B1 using [3H]-cAMP as substrate by scintillation proximity assay.
A short description of data set [10]: Cytotoxicity against human MRC5 cells assessed as growth inhibition. Type of data set: cell-based. An outline of the steps: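 MRC-5 fibroblasts were grown at 37 °C and 5% CO₂ in Hirumi-9 medium with 10% FCS. Compounds came from 20 mM DMSO stocks, serially pre-diluted 2- or 4-fold in DMSO, then in demineralized water; final DMSO was <1%. Results were reported as −logCC₅₀ with n = 2.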

For data set [11], the target named is T1, 3',5'-cyclic-AMP phosphodiesterase 4B (Homo sapiens, UniProt Q07343). The data set can be described thus: Inhibition of full length human recombinant PDE4B1 using [3H]-cAMP as substrate by scintillation proximity assay.
T1 sequence (Q07343 whole entry): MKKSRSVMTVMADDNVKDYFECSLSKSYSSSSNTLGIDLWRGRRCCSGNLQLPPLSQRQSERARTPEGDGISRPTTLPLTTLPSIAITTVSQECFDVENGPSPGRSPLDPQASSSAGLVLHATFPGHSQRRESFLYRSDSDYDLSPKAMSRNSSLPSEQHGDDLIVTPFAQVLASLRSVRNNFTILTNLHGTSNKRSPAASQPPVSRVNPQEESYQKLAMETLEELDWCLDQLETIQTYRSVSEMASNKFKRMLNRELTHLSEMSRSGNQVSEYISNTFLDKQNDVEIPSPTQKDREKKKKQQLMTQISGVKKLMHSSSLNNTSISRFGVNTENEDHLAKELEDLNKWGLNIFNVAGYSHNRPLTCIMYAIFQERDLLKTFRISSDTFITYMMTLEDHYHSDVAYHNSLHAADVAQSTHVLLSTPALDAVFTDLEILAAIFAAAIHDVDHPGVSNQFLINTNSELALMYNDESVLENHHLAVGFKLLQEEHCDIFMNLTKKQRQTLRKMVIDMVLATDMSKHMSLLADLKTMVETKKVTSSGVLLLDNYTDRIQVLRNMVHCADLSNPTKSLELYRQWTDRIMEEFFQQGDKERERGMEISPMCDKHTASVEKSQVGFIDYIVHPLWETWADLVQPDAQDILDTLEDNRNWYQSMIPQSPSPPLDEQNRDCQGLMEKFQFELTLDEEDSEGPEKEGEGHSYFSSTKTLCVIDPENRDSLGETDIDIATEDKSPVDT
Data set [12] is described as follows: Inhibition of full length human recombinant PDE3A1 using [3H]-cAMP as substrate by scintillation proximity assay.
The target of data set [13] is High affinity 3',5'-cyclic-AMP phosphodiesterase 7A (Homo sapiens, UniProt Q13946). Briefly: Inhibition of full length human recombinant PDE7A1 using [3H]-cAMP as substrate by scintillation proximity assay.
Sequence of High affinity 3',5'-cyclic-AMP phosphodiesterase 7A (Q13946 whole entry): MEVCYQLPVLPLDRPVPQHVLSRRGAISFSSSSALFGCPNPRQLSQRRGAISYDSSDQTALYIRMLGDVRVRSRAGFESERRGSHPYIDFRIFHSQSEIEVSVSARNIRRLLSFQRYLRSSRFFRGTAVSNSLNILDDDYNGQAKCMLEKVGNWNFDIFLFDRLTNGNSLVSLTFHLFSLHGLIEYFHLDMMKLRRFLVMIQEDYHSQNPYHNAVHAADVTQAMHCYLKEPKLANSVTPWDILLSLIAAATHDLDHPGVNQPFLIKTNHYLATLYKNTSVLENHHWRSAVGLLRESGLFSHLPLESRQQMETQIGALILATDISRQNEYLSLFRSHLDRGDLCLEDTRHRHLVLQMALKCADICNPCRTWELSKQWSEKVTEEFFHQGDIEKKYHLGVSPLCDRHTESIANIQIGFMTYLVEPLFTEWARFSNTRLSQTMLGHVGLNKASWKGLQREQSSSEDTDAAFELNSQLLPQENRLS
Data set [14] has as its target T1, 3',5'-cyclic-AMP phosphodiesterase 4B. The data set can be described thus: Inhibition of full length human recombinant PDE4B2 using [3H]-cAMP as substrate by scintillation proximity assay.
Data set [15] concerns the target High affinity cGMP-specific 3',5'-cyclic phosphodiesterase 9A (Homo sapiens, UniProt O76083). The data set can be described thus: Inhibition of full length human recombinant PDE9A3 using [3H]-cAMP as substrate by scintillation proximity assay.
The target in data set [16] is 3',5'-cyclic-AMP phosphodiesterase 4D (Homo sapiens, UniProt Q08499). The data set can be described thus: Inhibition of full length human recombinant PDE4D3 using [3H]-cAMP as substrate by scintillation proximity assay.
Sequence of 3',5'-cyclic-AMP phosphodiesterase 4D (Q08499 whole entry): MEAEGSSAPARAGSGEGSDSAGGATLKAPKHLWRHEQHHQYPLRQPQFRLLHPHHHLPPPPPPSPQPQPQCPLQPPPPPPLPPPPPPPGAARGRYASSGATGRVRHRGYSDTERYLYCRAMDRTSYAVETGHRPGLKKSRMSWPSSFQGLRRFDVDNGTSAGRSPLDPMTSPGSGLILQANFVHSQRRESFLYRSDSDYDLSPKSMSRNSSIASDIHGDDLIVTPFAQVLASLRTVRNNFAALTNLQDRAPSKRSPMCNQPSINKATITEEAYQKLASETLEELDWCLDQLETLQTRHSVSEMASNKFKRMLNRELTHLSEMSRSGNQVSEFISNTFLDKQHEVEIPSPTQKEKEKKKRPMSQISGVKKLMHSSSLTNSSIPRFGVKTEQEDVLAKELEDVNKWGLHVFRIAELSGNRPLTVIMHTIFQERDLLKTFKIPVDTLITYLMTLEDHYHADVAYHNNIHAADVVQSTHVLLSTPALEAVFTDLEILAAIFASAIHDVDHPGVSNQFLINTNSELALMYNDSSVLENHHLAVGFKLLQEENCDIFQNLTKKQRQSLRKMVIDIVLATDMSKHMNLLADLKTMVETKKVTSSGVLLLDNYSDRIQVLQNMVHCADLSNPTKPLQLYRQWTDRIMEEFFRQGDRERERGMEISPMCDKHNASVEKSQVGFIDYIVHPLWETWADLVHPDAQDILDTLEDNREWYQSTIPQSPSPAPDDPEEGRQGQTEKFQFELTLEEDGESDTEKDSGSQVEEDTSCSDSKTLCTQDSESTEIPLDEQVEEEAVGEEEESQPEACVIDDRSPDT
The test system of another data set is Trypanosoma brucei. The data set can be described thus: Antitrypanosomal activity against Trypanosoma brucei assessed as inhibition of parasite growth after 48 hrs by resazurin assay. Type of data set: functional, organism-based.

≈ marks a conversion by molar mass, not a printed value. A value given as a limit tells only on which side of the number the result lay.

Sequence of High affinity cGMP-specific 3',5'-cyclic phosphodiesterase 9A (O76083 whole entry): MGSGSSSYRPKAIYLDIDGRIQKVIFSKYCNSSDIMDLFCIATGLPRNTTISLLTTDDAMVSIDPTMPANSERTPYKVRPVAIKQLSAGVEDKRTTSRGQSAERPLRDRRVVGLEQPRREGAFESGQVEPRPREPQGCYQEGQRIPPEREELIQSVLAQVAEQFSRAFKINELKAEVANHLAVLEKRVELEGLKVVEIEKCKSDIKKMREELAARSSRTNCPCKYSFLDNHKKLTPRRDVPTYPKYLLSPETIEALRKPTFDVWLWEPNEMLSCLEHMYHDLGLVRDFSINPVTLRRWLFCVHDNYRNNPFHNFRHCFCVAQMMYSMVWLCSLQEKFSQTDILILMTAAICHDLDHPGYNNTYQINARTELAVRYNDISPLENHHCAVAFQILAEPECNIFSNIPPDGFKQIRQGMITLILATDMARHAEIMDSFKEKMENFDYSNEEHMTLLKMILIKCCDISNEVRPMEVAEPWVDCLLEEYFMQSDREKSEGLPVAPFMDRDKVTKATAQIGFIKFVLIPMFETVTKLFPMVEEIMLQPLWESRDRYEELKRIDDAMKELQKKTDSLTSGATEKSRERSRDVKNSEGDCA
Sequence of cAMP and cAMP-inhibited cGMP 3',5'-cyclic phosphodiesterase 10A (Q9Y233 whole entry): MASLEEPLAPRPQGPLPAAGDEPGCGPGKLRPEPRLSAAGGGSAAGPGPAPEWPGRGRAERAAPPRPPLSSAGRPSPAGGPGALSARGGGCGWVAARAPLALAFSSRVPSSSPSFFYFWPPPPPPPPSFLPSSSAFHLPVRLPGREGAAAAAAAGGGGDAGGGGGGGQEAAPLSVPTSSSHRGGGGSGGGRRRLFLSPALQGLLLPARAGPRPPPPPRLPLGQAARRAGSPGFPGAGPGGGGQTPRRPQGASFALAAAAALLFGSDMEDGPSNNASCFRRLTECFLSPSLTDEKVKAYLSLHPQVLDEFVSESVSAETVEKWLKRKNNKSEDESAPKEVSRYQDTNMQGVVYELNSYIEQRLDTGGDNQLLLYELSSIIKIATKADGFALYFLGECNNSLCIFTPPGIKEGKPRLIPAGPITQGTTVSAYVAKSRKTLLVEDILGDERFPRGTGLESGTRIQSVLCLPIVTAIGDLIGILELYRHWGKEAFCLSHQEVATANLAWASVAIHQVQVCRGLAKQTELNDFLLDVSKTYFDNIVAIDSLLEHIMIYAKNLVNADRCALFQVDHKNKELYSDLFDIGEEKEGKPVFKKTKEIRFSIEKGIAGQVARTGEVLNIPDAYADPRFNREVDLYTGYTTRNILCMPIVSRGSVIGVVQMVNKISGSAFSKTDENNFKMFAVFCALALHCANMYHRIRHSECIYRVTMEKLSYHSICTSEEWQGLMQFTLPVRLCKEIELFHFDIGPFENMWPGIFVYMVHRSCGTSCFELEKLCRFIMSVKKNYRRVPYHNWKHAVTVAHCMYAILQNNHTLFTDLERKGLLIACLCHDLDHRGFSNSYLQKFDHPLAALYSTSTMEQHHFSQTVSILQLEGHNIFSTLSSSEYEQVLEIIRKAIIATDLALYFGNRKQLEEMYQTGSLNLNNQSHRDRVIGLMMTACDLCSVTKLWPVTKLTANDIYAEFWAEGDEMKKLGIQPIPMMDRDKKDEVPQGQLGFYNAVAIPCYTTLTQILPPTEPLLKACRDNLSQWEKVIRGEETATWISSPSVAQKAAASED

With `COc1ccc(C2=NN(C3CCCCCC3)C(=O)[C@@H]3CC=CC[C@H]23)cc1OCCCCOc1ccc(-c2nnn[nH]2)cc1` (racemic), the EC50 in [1] was 20 nM. Also, the IC50 in data set [2] was 6310 nM; in data set [3] it was 2000 nM; in data set [4] it was 2000 nM; in [5], 3980 nM; in data set [6] it was 501 nM; in data set [8], 3 nM. For the same molecule, the IC50 is 3980 nM in [9]; 0.631 nM in [11]; 3160 nM in data set [13]; 0.501 nM in data set [14]; over 10000 nM in data set [15]; 0.631 nM in data set [16]. The IC50 with Trypanosoma brucei worked out at 80 nM. This molecule also registered a solubility in [7] of 75 µM (≈ 43.9 µg/mL). Moreover, the pIC50 in data set [8] stood at 8.5; in data set [12] it was 6.9. Moreover, the CC50 in data set [10] was 6310 nM.
